Assay results: ChEMBL document CHEMBL4392836, “Second-generation aryl isonitrile compounds targeting multidrug-resistant Staphylococcus aureus” (Bioorg Med Chem, 2019)
Values after ≈ are worked out from the molar mass of the structure shown. Active and inactive are the calls of the source. The rule behind the calls is not given here.

Tests used:
[1] = system: Staphylococcus aureus; experiment: Antibacterial activity against methicillin-resistant Staphylococcus aureus NRS123 USA400 after 18 to 24 hrs by broth microdilution assay; type: functional
In short: (§1)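 CLSI broth microdilution with modifications. Bacteria cultured in TSB and exposed to compounds or control antibiotics in triplicate. Plates incubated aerobically at 37 °C for 18–24 h. MIC is the lowest concentration preventing visible growth.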

[2] = system: Staphylococcus aureus; experiment: Antibacterial activity against methicillin-sensitive Staphylococcus aureus NRS107 after 18 to 24 hrs by broth microdilution assay; type: functional; in short: as §1
[3] = system: Staphylococcus aureus; experiment: Antibacterial activity against methicillin-resistant Staphylococcus aureus NRS119 after 18 to 24 hrs by broth microdilution assay; type: functional; in short: as §1
[4] = system: Staphylococcus aureus; experiment: Antibacterial activity against methicillin-resistant Staphylococcus aureus USA300 NRS384 after 18 to 24 hrs by broth microdilution assay; type: functional; in short: as §1
[5] = system: Staphylococcus aureus; experiment: Antibacterial activity against methicillin-resistant Staphylococcus aureus NRS385 USA500 after 18 to 24 hrs by broth microdilution assay; type: functional; in short: as §1
[6] = system: Staphylococcus aureus; experiment: Antibacterial activity against vancomycin-resistant Staphylococcus aureus VRS10 after 18 to 24 hrs by broth microdilution assay; type: functional; in short: as §1
[7] = system: Staphylococcus aureus; experiment: Antibacterial activity against vancomycin-resistant Staphylococcus aureus VRS11a after 18 to 24 hrs by broth microdilution assay; type: functional; in short: as §1
[8] = system: Staphylococcus aureus; experiment: Bacteriostatic activity against methicillin-resistant Staphylococcus aureus USA400 NRS123 at 4 times MIC measured after 24 hrs by time-kill assay; type: functional, organism-based
[9] = system: Staphylococcus epidermidis; experiment: Antibacterial activity against methicillin-resistant Staphylococcus epidermidis NRS101 after 18 to 24 hrs by broth microdilution assay; type: functional; in short: as §1
[10] = system: Streptococcus pneumoniae; experiment: Antibacterial activity against penicillin-resistant Streptococcus pneumoniae ATCC 700677 after 18 to 24 hrs by broth microdilution assay; type: functional
In short: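 CLSI broth microdilution with modifications. Bacteria exposed to compounds in triplicate and incubated at 37 °C with 5% CO₂ for 18–24 h. MIC is the lowest concentration preventing visible growth.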

[11] = system: Enterococcus faecium; experiment: Antibacterial activity against vancomycin-resistant Enterococcus faecium ATCC 700221 after 18 to 24 hrs by broth microdilution assay; type: functional
In short: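 Broth microdilution per CLSI with modifications. Cultured in BHI and exposed to compounds in triplicate. Incubated aerobically at 37 °C for 18–24 h. MIC read as the lowest concentration with no visible growth.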

[12] = system: Acinetobacter baumannii; experiment: Antibacterial activity against Acinetobacter baumannii BAA1605 after 18 to 24 hrs by broth microdilution assay; type: functional
In short: (§2)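 Broth microdilution MIC per CLSI guidelines with modifications. Bacteria grown in TSB and exposed to compounds or control antibiotics in triplicate. Plates incubated aerobically at 37 °C for 18–24 h. MIC taken as the lowest concentration with no visible growth.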

[13] = system: Enterobacter cloacae; experiment: Antibacterial activity against Enterobacter cloacae BAA1134 after 18 to 24 hrs by broth microdilution assay; type: functional; in short: as §2
[14] = system: Klebsiella pneumoniae; experiment: Antibacterial activity against Klebsiella pneumoniae ATCC BAA-1705 after 18 to 24 hrs by broth microdilution assay; type: functional; in short: as §2
[15] = system: Pseudomonas aeruginosa; experiment: Antibacterial activity against Pseudomonas aeruginosa ATCC 15442 after 18 to 24 hrs by broth microdilution assay; type: functional; in short: as §2
[16] = system: Acinetobacter baumannii; experiment: Antibacterial activity against Acinetobacter baumannii BAA1605 after 18 to 24 hrs in presence of colistin by broth microdilution assay; type: functional
In short: (§3)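 To permeabilize the outer membrane, CLSI broth microdilution in TSB (triplicate) was run with subinhibitory colistin: ¼ × MIC for A. baumannii, E. cloacae and E. coli strains, and P. aeruginosa; ½ × MIC for K. pneumoniae. Plates incubated aerobically at 37 °C for 18–24 h. MIC taken as the lowest concentration with no visible growth.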

[17] = system: Enterobacter cloacae; experiment: Antibacterial activity against Enterobacter cloacae BAA1134 after 18 to 24 hrs in presence of colistin by broth microdilution assay; type: functional; in short: as §3
[18] = system: Klebsiella pneumoniae; experiment: Antibacterial activity against Klebsiella pneumoniae ATCC BAA-1705 after 18 to 24 hrs in presence of colistin by broth microdilution assay; type: functional; in short: as §3
[19] = system: Pseudomonas aeruginosa; experiment: Antibacterial activity against Pseudomonas aeruginosa ATCC 15442 after 18 to 24 hrs in presence of colistin by broth microdilution assay; type: functional; in short: as §3
[20] = system: Escherichia coli; experiment: Antibacterial activity against Escherichia coli BW25113 after 18 to 24 hrs in absence of colistin by broth microdilution method; type: functional; in short: as §2
[21] = system: Escherichia coli; experiment: Antibacterial activity against Escherichia coli BW25113 after 18 to 24 hrs in presence of colistin by broth microdilution method; type: functional; in short: as §3
[22] = system: Escherichia coli; experiment: Antibacterial activity against AcrAB-TolC deficient Escherichia coli […] after 18 to 24 hrs in absence of colistin by broth microdilution method; type: functional; in short: as §2
[23] = system: Escherichia coli; experiment: Antibacterial activity against AcrAB-TolC deficient Escherichia coli […] after 18 to 24 hrs in presence of colistin by broth microdilution method; type: functional; in short: as §3
[24] = Cytotoxicity against human HaCaT cells assessed as cell viability at 128 uM measured after 24 hrs by MTS assay; type: cell-based; conditions: read-out: Activity
In short: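 HaCaT keratinocytes grown in DMEM with 10% FBS at 37 °C, 5% CO₂. Compounds tested at 16, 32, 64 and 128 µM in triplicate for 24 h; controls received matching DMSO. Viability expressed as percent of DMSO-treated cells (mean ± SD).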

[25] = system: Staphylococcus aureus; experiment: Antibacterial activity against methicillin-resistant Staphylococcus aureus USA300 infected in Balb/c mouse assessed as reduction in bacterial burden in wounded skin area at 2% administered topically twice daily for 5 consecutive days measured 12 hrs post last dose relative to control; type: functional; design: scale not given: the % may be the effect or the level left
In short: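 Eight-week-old female Balb/c mice (n = 5 per group) received an intradermal injection of 40 μL of 1.32 × 10⁹ CFU/mL MRSA USA300. From abscess formation (~48 h), a 2% suspension in petroleum jelly was applied topically twice daily for 5 days, with a vehicle-only group. Mice were euthanized 12 h after the last dose. Wounds were homogenized in PBS, serially diluted and plated on mannitol salt agar (≥16 h, 37 °C). CFU reduction was calculated against vehicle.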

[26] = system: Mus musculus; experiment: Induction of inflammation in wounded skin area of Balb/c mouse infected with methicillin-resistant Staphylococcus aureus USA300 at 2% administered topically twice daily for 5 consecutive days measured 4 times daily during compound dosing; type: organism-based; conditions: in vivo, topical_or_ocular
In short: (§4)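 Female Balb/c mice with intradermal MRSA USA300 abscesses were treated topically twice daily for 5 days with a 2% suspension in petroleum jelly, alongside a vehicle group. Mice were checked at least four times daily during infection and treatment for adverse reactions. Wounds were examined for inflammation and toxicity.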

[27] = Toxicity in wounded skin area of Balb/c mouse infected with methicillin-resistant Staphylococcus aureus USA300 at 2% administered topically twice daily for 5 consecutive days measured 4 times daily during compound dosing; conditions: in vivo, topical_or_ocular; in short: as §4

## COc1cc(/C=C/c2ccc(C#N)cc2)cc(OC)c1
[1]
  MIC: 64 µM (≈ 17 µg/mL)

## N#Cc1ccc(/C=C/c2ccc(C#N)cc2)cc1
[1]
  MIC: 8 µM (≈ 1.84 µg/mL)
[2]
  MIC: 4 µM (≈ 0.921 µg/mL)
[3]
  MIC: 1 µM (≈ 0.23 µg/mL)
[4]
  MIC: 2 µM (≈ 0.461 µg/mL)
[5]
  MIC: 8 µM (≈ 1.84 µg/mL)
[6]
  MIC: 8 µM (≈ 1.84 µg/mL)
[7]
  MIC: 8 µM (≈ 1.84 µg/mL)
[8]
  Activity: Active
[9]
  MIC: 1 µM (≈ 0.23 µg/mL)
[10]
  MIC: 8 µM (≈ 1.84 µg/mL)
[11]
  MIC: > 64 µM
[12]
  MIC: > 64 µM
[13]
  MIC: > 64 µM
[14]
  MIC: > 64 µM
[15]
  MIC: > 64 µM
[16]
  MIC: 16 µM
[17]
  MIC: 4 µM
[18]
  MIC: > 64 µM
[19]
  MIC: > 64 µM
[20]
  MIC: > 64 µM
[21]
  MIC: > 64 µM
[22]
  MIC: > 64 µM
[23]
  MIC: > 64 µM
[24]
  viability at 24 h, 128 µM: > 90%
[25]
  Activity: 79.02%
[26]
  Activity: Non-Toxic
[27]
  Activity: Non-Toxic

## N#Cc1ccc(/C=C/c2ccc(F)cc2)cc1
[1]
  MIC: 64 µM (≈ 14.3 µg/mL)

## N#Cc1ccccc1/C=C/c1ccccc1
[3]
  MIC: 4 µM (≈ 0.821 µg/mL)
[4]
  MIC: 4 µM (≈ 0.821 µg/mL)

## CC/C(=C\c1ccccc1C#N)c1ccccc1
[4]
  MIC: 4 µM (≈ 0.933 µg/mL)

## N#Cc1ccc(/C=C/c2ccco2)cc1
[1]
  MIC: 32 µM (≈ 6.25 µg/mL)

## N#Cc1ccc(/C=C/c2ccc3ccccc3n2)cc1
[1]
  MIC: 8 µM (≈ 2.05 µg/mL)
[3]
  MIC: 4 µM (≈ 1.03 µg/mL)
[4]
  MIC: 4 µM (≈ 1.03 µg/mL)
[6]
  MIC: 32 µM (≈ 8.2 µg/mL)

## N#Cc1ccc(/C=C/c2ccnc3ccccc23)cc1
[1]
  MIC: > 64 µM

## N#Cc1ccc(CCc2ccc(C#N)cc2)cc1
[1]
  MIC: > 64 µM

## N#Cc1ccc(CCc2cccnc2)cc1
[1]
  MIC: > 64 µM

## N#Cc1ccc(CCC2CCc3ccccc3N2)cc1 (configuration not stated)
[1]
  MIC: 16 µM (≈ 4.2 µg/mL)

## N#Cc1ccc(/C=C/c2ccc(Cl)c(Cl)c2)cc1
[1]
  MIC: > 64 µM
